This excerpt belongs to a sample that is enriched for hits.
AP ELISA ortho: orthogonal test for alternative complement pathway inhibitors | Human serum alternative complement pathway, LPS-coated ELISA, C3 deposition; tested in compound mixtures | inhibition, % at 5 µM | 62,000 compounds, 0.08% hits | AID 1235;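 active = inhibition above 30% in each of the two pooled mixtures holding the compound, so the lower value exceeds 30%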;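 note: 0% = serum in Mg-EGTA without compound and 100% = EDTA serum blank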
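Test system: human serum complement alternative pathway, C3 deposition onto LPS / Medium: Mg2+-EGTA GVB++ buffer containing human serum at 1:15 dilution / Probe or stimulus: Plate-bound LPS / Times: 1 h at 37 °C / Signal: ELISA with HRP anti-human C3 antibody, TMB substrate, absorbance 450 nm / Measure: percent inhibition / Repeats: two pool placements per compound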
Ec RNAP inh: blocks E. coli RNA polymerase transcription; P0A8V2; fluorescence transcription assay; inhibition, %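 (tested at 10 µM)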; 62,000 compounds, 0.2% hits; in the data active = inhibition above about 20%;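 note: 0% = enzyme without compound and 100% = no enzyme blank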
Target sequence (P0A8V2 whole entry, looked up): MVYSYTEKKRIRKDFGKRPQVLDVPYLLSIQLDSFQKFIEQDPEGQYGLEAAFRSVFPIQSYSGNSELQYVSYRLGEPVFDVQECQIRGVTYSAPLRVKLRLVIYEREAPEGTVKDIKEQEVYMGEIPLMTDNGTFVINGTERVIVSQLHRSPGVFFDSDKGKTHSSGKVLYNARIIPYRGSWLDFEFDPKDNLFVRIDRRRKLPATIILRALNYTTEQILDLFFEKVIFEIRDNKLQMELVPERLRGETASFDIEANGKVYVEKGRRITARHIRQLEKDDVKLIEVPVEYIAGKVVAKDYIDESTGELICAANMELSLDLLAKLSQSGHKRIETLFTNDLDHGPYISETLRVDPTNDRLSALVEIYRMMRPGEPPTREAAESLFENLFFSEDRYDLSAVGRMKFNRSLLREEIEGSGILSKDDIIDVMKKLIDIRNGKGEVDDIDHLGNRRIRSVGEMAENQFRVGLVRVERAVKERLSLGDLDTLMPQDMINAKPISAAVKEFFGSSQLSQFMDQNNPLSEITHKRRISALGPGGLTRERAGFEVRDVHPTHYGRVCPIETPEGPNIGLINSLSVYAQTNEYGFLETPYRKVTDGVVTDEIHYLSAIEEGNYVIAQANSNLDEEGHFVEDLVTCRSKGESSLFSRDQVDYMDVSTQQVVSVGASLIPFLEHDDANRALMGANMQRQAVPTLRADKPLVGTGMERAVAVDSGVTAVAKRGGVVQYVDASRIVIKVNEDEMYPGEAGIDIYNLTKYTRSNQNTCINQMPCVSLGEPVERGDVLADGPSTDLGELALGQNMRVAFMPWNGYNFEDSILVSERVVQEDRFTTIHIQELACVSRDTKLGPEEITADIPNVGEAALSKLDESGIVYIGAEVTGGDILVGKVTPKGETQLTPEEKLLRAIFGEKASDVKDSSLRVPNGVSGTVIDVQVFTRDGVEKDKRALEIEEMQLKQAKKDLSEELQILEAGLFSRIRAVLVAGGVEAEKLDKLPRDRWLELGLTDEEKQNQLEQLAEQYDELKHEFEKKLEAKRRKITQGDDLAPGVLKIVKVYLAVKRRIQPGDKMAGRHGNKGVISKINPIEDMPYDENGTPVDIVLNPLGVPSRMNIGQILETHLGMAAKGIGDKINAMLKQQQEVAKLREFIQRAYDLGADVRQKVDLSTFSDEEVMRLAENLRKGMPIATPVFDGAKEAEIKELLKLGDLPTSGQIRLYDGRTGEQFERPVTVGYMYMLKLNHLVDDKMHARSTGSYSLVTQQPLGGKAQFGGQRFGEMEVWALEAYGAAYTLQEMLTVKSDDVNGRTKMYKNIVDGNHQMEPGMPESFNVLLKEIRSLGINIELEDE
DAT uptake mod: modulates human dopamine transporter uptake under cocaine; LLC-PK1 hDAT cells, [14C]-dopamine uptake with cocaine IC80; actives deviate in either direction; B-score at 10 µM; 110,000 compounds, 1.3% hits;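 active = Z score or B-score, a plate-position-corrected score, falls beyond the plate's 99.7% confidence bounds, in either direction; inactive = both scores lie inside the 99.7% bounds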;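 note: scored against the spread of the other compound wells on the same plate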
D1 allo mod: allosterically modulates the human D1 dopamine receptor; P21728; HEK293 D1, CRE-luciferase, dopamine EC30 potentiation; actives deviate in either direction; B-score at 10 µM; 58,000 compounds, 5.9% hits; AID 641;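 active = luminescence count or its row- and column-corrected plate score outside the 99.7% band of the plate's sample wells, on either side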
HEK293 NFkB inh: lowers PMA/ionomycin-induced NF-kB signal in HEK293 cells; inhibition, % at 3 µM; AID 465; 62,000 compounds, 0.21% hits; HEK-293 NF-kB luciferase reporter, luminescence;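 active = inhibition above the mean of all tested compounds plus 3 SD, cut at about 40% in these data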;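 note: 0% = stimulated DMSO wells and 100% = 10 µM reference inhibitor 5653914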
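Timing: 1 h pretreatment, 16 h stimulation, 37 °C; system: HEK-293 cells with stable firefly luciferase reporter driven by four HIV NF-kB elements; doses: 3 µM once, 0.30% DMSO; measured by: luciferase luminescence; control set: DMSO and 10 µM reference inhibitor; repeats: single test; reagent: PMA plus ionomycin mix as NF-kB-activating stimulus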
D1 PAM confirm: confirmation of human D1 dopamine receptor allosteric modulators. shares compounds with D1 allo mod. HEK293 D1 CRE-luciferase, dopamine EC30 potentiation; stronger effect = higher value. luminescence at 10 µM. 2,200 compounds, 88% hits;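 active = luminescence in either of two replicates above the same-plate mean plus 3 SD of the low-dose dopamine control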
D1 no dopamine: D1 (human) signaling in absence of dopamine | shares compounds with D1 allo mod | HEK293 D1 CRE-luciferase, luminescence, no dopamine; stronger effect = higher value | luminescence at 10 µM | 1,900 compounds, 0.8% hits; in the data active = luminescence above about 3900
Isoprot counter: counter-screen for D1 modulators: isoproterenol response in HEK293 cells; AID 647; shares compounds with D1 allo mod; 2,200 compounds, 63% hits; HEK293 D1 CRE-luciferase, isoproterenol EC30 counter-screen; calls only at 10 µM;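 active = luminescence in either replicate above plate mean of wells with a partly effective reference agonist dose plus 3 SD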;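 note: isoproterenol raises cAMP through native beta-adrenoceptor Gs so signal bypasses D1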
Numbers without * were called inactive; i = inactive; x = no result given; + = active, no number.

SMILES	AP ELISA ortho	Ec RNAP inh	DAT uptake mod	D1 allo mod	HEK293 NFkB inh	D1 PAM confirm	D1 no dopamine	Isoprot counter
CCOC(=O)c1oc2ccccc2c1NC(=O)c1cc(OC)cc(OC)c1	6.2	9.9	-0.789	4.67*	-2.9	13500*	x	+
CCC(C)NC(=O)c1ccccc1NC(=O)COc1ccc(OC)cc1 (stereo unspecified)	x	x	0.404	x	x	x	x	x
COc1cccc(-c2nn(-c3ccccc3)cc2CO)c1	7.0	12.6	-0.175	3.63*	-3.5	10836*	1844	+
COc1ccc(-n2nc3ccccc3n2)cc1	11.5	6.7	0.308	3.23*	-4.0	10504*	1592	i
OCCN(CCO)c1nc(N2CCCCC2)c2nc(N(CCO)CCO)nc(N3CCCCC3)c2n1	-5.7	7.6	x	11.4*	x	11976*	1696	+
Cc1ccc(S(=O)(=O)NCCC(=O)NCc2ccc3c(c2)OCO3)cc1C	17.1	4.1	0.194	1.29	4.4	x	x	x
COc1cccc(C(=O)N(CN2CCCC2=O)c2cccc(Cl)c2)c1	8.6	-0.7	1.82	x	12.9	x	x	x
Cc1ccc(-c2ccc(/C=N/n3cnnc3)o2)cc1Cl	11.1	5.4	-0.582	-1.61	9.3	x	x	x
O=C(Nc1cccc(-c2cn3cccnc3n2)c1)c1ccc(Br)o1	4.6	-8.1	2.45	0.751	6.8	x	x	x
O=C(C1CC1)N1CCc2cc(S(=O)(=O)N(CCO)Cc3ccccc3)ccc21	5.0	4.6	-1.82	4.16*	9.9	15244*	1640	+
COc1ccc(CCNCc2csc3nc4ccccc4n23)cc1OC	0.4	5.4	1.01	-1.26	19.0	x	x	x
CCOc1ccc(-c2nnc(-c3ccco3)o2)cc1OCC	-9.8	7.6	1.15	15.4*	5.8	17272*	1612	+
COc1ccc(-c2nc(C#N)c(NCC3CCCO3)o2)cc1OC (stereo unspecified)	-2.4	-2.1	0.809	3.82*	-1.6	8472*	1680	+
CC(=O)Nc1cc2c(cc1C(C)=O)OCCO2	3.8	7.1	-0.369	0.55	10.8	x	x	x
Cc1ccc(CNS(=O)(=O)NCc2ccccc2)cc1	x	x	-0.483	x	x	x	x	x
Cc1nc2sc3c(c2c(=O)[nH]1)CCC3	0.9	x	-0.471	3.14*	9.9	11308*	1476	i
CC(C)(C)C1CCc2onc(C(=O)Nc3cccnc3)c2C1 (stereo unspecified)	4.5	8.7	0.839	10.5*	23.5	19704*	1720	+
COC(=O)c1c(-c2cccs2)csc1NC(=O)CN1CCOCC1	6.0	3.6	1.4	28.1*	4.6	18224*	1740	+
C=C1Cn2c(nnc2-c2ccc(Cl)cc2)S1	23.1	4.0	0.326	x	4.0	x	x	x
O=C1c2ccccc2S(=O)(=O)c2cc(C(=O)N3CCC(C(=O)N4CCCCC4)CC3)ccc21	x	x	1.53	x	x	x	x	x
O=C(O)CCC(=O)N1CCc2cc(S(=O)(=O)NC3CCCc4ccccc43)ccc21 (stereo unspecified)	6.7	8.0	-0.554	0.804	9.6	x	x	x
COc1ccc(C(=O)Nc2nccs2)cc1OC	0.6	x	-0.142	2.72	-4.4	x	x	x
CC(C)CNC(=S)NC1CCCC1	x	x	0.92	x	x	x	x	x
CC(=O)C1=C(C)N(Cc2ccccc2)C(=O)N[C@H]1c1ccco1	x	x	1.16	x	x	x	x	x
CCOC(=O)c1c(C)c(C(=O)NCc2ccc3c(c2)OCO3)c(C)n1C	10.2	3.1	0.106	4.29*	11.6	5908*	1544	i
SMILES	AP ELISA ortho	Ec RNAP inh	DAT uptake mod	D1 allo mod	HEK293 NFkB inh	D1 PAM confirm	D1 no dopamine	Isoprot counter
CCOC(=O)c1c(-c2ccccc2)cn2ccccc12	x	x	-0.543	x	x	x	x	x
CC1(C)CC(=O)C(CCC(=O)c2ccccc2)C(C)(C)N1 (stereo unspecified)	-7.9	5.3	0.0989	4.67*	15.6	4348	1672	i
O=C(CN1CCN(Cc2ccccc2)C1=O)NCc1ccc(Cl)cc1	7.2	2.5	0.768	x	0.3	x	x	x
COC(=O)c1cccc(N2C(=O)C(Cl)=C(N3CCOCC3)C2=O)c1	x	x	-1	4.73*	17.9	5740*	1648	i
CC(=O)NC(CCS(C)(=O)=O)C(=O)N1CCc2ccccc21 (stereo unspecified)	x	x	-0.213	0.889	10.0	x	x	x
CCOC(=O)c1oc2ccc(OC)cc2c1NC(=O)CN1CCN(C)CC1	x	x	-0.352	x	x	x	x	x
C[C@H]1[C@@H](OC(=O)CCC(=O)O)O[C@@H]2OC3(C)CC[C@H]4[C@H](C)CC[C@@H]1[C@@]24OO3	x	x	0.581	x	x	x	x	x
CCCN(C#N)c1nc(NCC)nc(NC(C)C)n1	-28.8	-4.1	0.16	16.6*	8.9	24080*	1560	+
O=C1c2cccc3c2[C@H](CCC3)CN1[C@@H]1CN2CCC1CC2	x	x	0.00119	x	x	x	x	x
COc1ccccc1-c1nnc2n1N=C(c1ccc(O)c(O)c1)CS2	x	2.8	-1.77	22.9*	x	21320*	x	+
COC(=O)c1ccccc1NC(=O)C1CCCC1	16.3	6.9	0.0392	6.57*	-0.1	9916*	1688	+
Cc1nc(N2CCOCC2)c(C#N)c2c1COC(C)(C)C2	x	x	-0.258	x	x	x	x	x
COc1ccc(OC)c(-c2csc3nnc(SCC(=O)Nc4ccc(NC(C)=O)cc4)n23)c1	1.5	6.4	-0.159	-1.09	9.0	x	x	x
N#Cc1nc(-c2ccccc2Cl)oc1NCC1CCCO1 (stereo unspecified)	6.5	5.6	0.513	5.68*	0.4	10656*	1604	+
OC(c1cccs1)(c1cccs1)C1C[N+]2(CF)CCC1CC2 (stereo unspecified)	x	x	-1.17	x	x	x	x	x
CCOC(=O)c1c(C)c(C(=O)NCc2ccc3c(c2)OCO3)c(C)n1CC	19.9	2.7	x	2.72	9.6	x	x	x
COC(=O)c1cc2sc(Cl)cc2n1CC(=O)N1CCCc2ccccc21	17.8	0.9	-1.06	5.45*	5.6	9576*	1504	i
CCCOc1ccc(C2c3c(oc4ccccc4c3=O)C(=O)N2CCCN2CCOCC2)cc1 (stereo unspecified)	10.6	5.0	0.878	2.3	-2.8	x	x	x
COc1ccc(C2=NOC(C(=O)NCc3ccc(F)cc3)C2)cc1OC (stereo unspecified)	-12.8	-14.2	x	36.7*	33.2	26920*	2040	+
Cn1nnnc1Sc1ncnc2scc(-c3ccccc3)c12	5.6	0.5	-1.12	5.57*	17.6	22236*	1604	+
CCc1nnc(NC(=O)c2ccncc2)s1	8.3	6.2	-0.68	2.75*	-8.3	4640	1208	i
CCC(=O)N1CCc2cc(S(=O)(=O)NCCC(=O)NC3CCCc4ccccc43)ccc21 (stereo unspecified)	11.2	0.0	0.0258	3.82*	9.9	8544*	1768	i
COc1nc(C)ccc1-c1noc(-c2ccncc2)n1	3.0	0.3	-0.709	6.73*	-14.7	7856*	1580	i

High-throughput results deposited in PubChem BioAssay by several laboratories.
